One data set concerns the target T1, D(4) dopamine receptor (Homo sapiens, UniProt P21917).
T1 sequence (P21917 whole entry): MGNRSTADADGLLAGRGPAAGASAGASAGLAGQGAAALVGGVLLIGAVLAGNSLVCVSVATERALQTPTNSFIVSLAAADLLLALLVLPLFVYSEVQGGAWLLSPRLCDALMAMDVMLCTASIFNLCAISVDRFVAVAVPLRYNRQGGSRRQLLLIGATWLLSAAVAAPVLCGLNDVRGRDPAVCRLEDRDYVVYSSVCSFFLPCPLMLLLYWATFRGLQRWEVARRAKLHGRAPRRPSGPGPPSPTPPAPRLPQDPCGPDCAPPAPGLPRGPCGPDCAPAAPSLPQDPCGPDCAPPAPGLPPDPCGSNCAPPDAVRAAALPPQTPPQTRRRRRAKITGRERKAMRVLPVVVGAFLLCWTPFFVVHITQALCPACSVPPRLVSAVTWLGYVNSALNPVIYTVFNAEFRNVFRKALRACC
Briefly: Binding affinity to human D4 receptor transfected in human HEK293 cells by gamma-counting. The format is cell-based. The method, boiled down:
(§1)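 Nonspecific binding defined with 20 µM (+)-butaclamol. Inhibitor spans 5 log units at two points per decade, in triplicate. Filtration and gamma counting. One-site IC50 converted to Ki by Cheng–Prusoff. At least three independent experiments.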

In another data set the target is D(3) dopamine receptor (Homo sapiens, UniProt P35462). Briefly: Displacement of [125I]-IABN from human D3 receptor transfected in human HEK 293 cells by gamma-counting. The format is cell-based, HEK293. The method, boiled down: as §1
Chain of D(3) dopamine receptor (P35462 whole entry): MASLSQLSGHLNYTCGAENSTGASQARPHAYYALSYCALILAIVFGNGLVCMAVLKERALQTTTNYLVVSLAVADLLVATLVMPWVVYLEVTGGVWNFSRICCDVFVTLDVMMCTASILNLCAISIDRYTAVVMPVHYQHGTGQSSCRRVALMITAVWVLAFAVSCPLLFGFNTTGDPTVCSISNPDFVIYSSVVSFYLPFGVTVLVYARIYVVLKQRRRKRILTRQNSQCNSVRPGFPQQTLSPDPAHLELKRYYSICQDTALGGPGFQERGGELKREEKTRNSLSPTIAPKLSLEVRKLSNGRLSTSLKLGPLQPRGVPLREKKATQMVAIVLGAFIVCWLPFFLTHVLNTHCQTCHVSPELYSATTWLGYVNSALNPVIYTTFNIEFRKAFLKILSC
The next data set is filed under the species Homo sapiens. Briefly: Selectivity ratio of Ki for human D2 receptor to Ki for human D3 receptor. The method, boiled down: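 Selectivity index is Ki(D2)/Ki(D3). Both Ki values come from [125I]IABN competition on membranes of HEK 293 cells stably expressing the human receptor. Incubation was 60 min at 37°C at pH 7.5, with Cheng–Prusoff correction.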

The target of the next data set is D(2) dopamine receptor (Homo sapiens, UniProt P14416). Briefly: Displacement of [125I]-IABN from human D2 receptor transfected in human HEK 293 cells by gamma-counting. The format is cell-based, HEK293. In outline:
as §1
(Displacement assays read how much labelled ligand stays bound in the presence of the test substance.)

Data set [1] has as its target Sigma non-opioid intracellular receptor 1 (Cavia porcellus, UniProt Q60492). Briefly: Displacement of [3H]-pentazocine from guinea pig sigma1 receptor by liquid scintillation counting. In outline:
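Guinea pig brain membranes (~300 µg protein) incubated with ~5 nM (+)-[3H]-pentazocine for 90 min at room temperature in Tris-HCl/NaCl/EDTA pH 7.4. […] Filtration and scintillation counting. IC50 taken from a one-site fit.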

Data set [2] in a line: Partition coefficient, log P of the compound. The format is physicochemical. Conditions: octanol/water.

Chain of Sigma non-opioid intracellular receptor 1 (Q60492 whole entry): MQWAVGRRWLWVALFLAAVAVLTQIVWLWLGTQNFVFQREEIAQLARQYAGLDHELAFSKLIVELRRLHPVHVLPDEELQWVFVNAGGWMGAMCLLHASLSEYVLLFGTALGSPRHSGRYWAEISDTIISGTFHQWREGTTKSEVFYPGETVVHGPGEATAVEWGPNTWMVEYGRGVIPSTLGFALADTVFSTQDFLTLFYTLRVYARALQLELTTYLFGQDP
Chain of D(2) dopamine receptor (P14416 whole entry): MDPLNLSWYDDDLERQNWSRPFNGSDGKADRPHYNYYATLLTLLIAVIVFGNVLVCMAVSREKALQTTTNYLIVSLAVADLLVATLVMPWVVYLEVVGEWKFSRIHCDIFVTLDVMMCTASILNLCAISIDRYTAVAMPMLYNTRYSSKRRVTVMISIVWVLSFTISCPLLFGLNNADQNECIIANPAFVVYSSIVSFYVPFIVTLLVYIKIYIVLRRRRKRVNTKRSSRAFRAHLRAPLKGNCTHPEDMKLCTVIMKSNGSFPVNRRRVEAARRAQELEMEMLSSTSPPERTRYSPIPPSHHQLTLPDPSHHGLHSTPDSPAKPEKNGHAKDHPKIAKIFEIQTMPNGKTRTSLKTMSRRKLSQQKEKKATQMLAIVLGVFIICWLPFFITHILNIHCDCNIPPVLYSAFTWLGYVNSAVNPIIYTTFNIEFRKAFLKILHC

As usually defined, the Ki is the dissociation constant of the complex between target and ligand, obtained from inhibition or displacement. Higher therefore signals lower affinity. Usually logP stands for a log measure of how a compound divides between an organic and an aqueous phase. Low values mean a more hydrophilic compound, high ones a more lipophilic compound. As for `O=C(NC/C=C/CN1CCN(c2ccccc2OCCF)CC1)c1ccc(-c2ccsc2)cc1`, the Ki on D(4) dopamine receptor was determined as 0.182 µM; on D(3) dopamine receptor, 0.0011 µM; at D(2) dopamine receptor, 0.0705 µM; in data set [1] it was 7.78 µM. In addition, the Ratio Ki in the data set listed under Homo sapiens came out at 64. Besides, the logP in data set [2] was determined as 4.74.
In the case of `COc1ccccc1N1CCN(C/C=C/CNC(=O)c2cc(C)ccc2OCCF)CC1`, the Ki stood at 0.0185 µM on D(3) dopamine receptor and 0.0178 µM at D(2) dopamine receptor. Also, the Ratio Ki in the data set listed under Homo sapiens worked out at 1. In addition, the logP in data set [2] worked out at 3.66.
The matching figures for `O=C(NCCCCN1CCN(c2ccccc2OCCF)CC1)c1ccc(CCF)cc1`: 0.0069 µM, 0.0214 µM, 3.1 and 3.68.
In the case of `O=C(NCCCCN1CCN(c2ccccc2OCCF)CC1)c1ccc(OCCOCCF)cc1`, the Ki at D(3) dopamine receptor turned out to be 0.0025 µM; at D(2) dopamine receptor, 0.0142 µM. Also, the logP in data set [2] is 3.34.
As for `CN(C)c1ccc(C(=O)NCCCCN2CCN(c3ccccc3OCCF)CC2)cc1`, the Ki at D(4) dopamine receptor came out at 0.89 µM; at D(3) dopamine receptor, 0.00065 µM; at D(2) dopamine receptor, 0.0151 µM; in data set [1], 1.96 µM. In addition, the logP in data set [2] is 3.75.
For `O=C(NC/C=C/CN1CCN(c2ccccc2OCCF)CC1)c1ccc(CCF)cc1`, the Ki on D(4) dopamine receptor turned out to be 0.89 µM; at D(3) dopamine receptor, 0.0011 µM; at D(2) dopamine receptor it was 0.0177 µM; in data set [1] it was 7.2 µM. In addition, the Ratio Ki in the data set listed under Homo sapiens came out at 16.1. The molecule also showed a lipophilicity (logP) in data set [2] of 3.61.
For `COc1ccccc1N1CCN(C/C=C/CNC(=O)c2cc(I)ccc2OCCF)CC1`, the Ki was determined as 0.0109 µM on D(3) dopamine receptor and 0.0132 µM on D(2) dopamine receptor. Also, the Ratio Ki in the data set filed under Homo sapiens was 1.2. In data set [2], this molecule yielded a logP of 4.73.
In the same order, the values of `COc1ccccc1N1CCN(C/C=C/CNC(=O)c2ccc(CCF)cc2)CC1` are 0.0249 µM, 0.131 µM, 5.2 and 3.43.
In the same order, the values of `COc1ccccc1N1CCN(C/C=C/CNC(=O)c2cc(Br)ccc2OCCF)CC1` are 0.0136 µM, 0.0134 µM, 1 and 4.49.
The matching figures for `COc1ccccc1N1CCN(C/C=C/CNC(=O)c2ccc(OCCOCCF)cc2)CC1`: 0.0182 µM, 0.0592 µM, 3.3 and 3.16.
With `CN(C)c1ccc(C(=O)NC/C=C/CN2CCN(c3ccccc3OCCF)CC2)cc1`, the Ki on D(3) dopamine receptor came to 0.0036 µM; at D(2) dopamine receptor, 0.0352 µM. Further, the Ratio Ki in the data set listed under Homo sapiens was found to be 9.8. In data set [2], this molecule yielded a logP of 3.83.
As to `COc1ccccc1N1CCN(CCCCNC(=O)c2ccc(OCCF)cc2)CC1`, the Ki came to 1.4 µM on D(4) dopamine receptor, 0.0011 µM at D(3) dopamine receptor, 0.0271 µM at D(2) dopamine receptor and 4.78 µM in data set [1]. In addition, the Ratio Ki in the data set filed under Homo sapiens was found to be 25. This molecule also came in with a logP in data set [2] of 3.48.
Turning to `COc1ccccc1N1CCN(CCCCNC(=O)c2ccc(CCF)cc2)CC1`, the Ki amounted to 0.804 µM on D(4) dopamine receptor, 0.0024 µM on D(3) dopamine receptor, 0.0545 µM at D(2) dopamine receptor and 3.54 µM in data set [1]. This molecule also yielded a logP in data set [2] of 2.94.
As for `COc1ccccc1N1CCN(CCCCNC(=O)c2ccc(N(C)C)cc2)CC1`, the Ki on D(4) dopamine receptor stood at 0.896 µM; at D(3) dopamine receptor, 0.0008 µM; on D(2) dopamine receptor, 0.0344 µM; in data set [1] it was 1.26 µM. Further, the Ratio Ki in the data set filed under Homo sapiens turned out to be 43. In data set [2], this molecule had a logP of 3.09.
With `O=C(NC/C=C/CN1CCN(c2ccccc2OCCF)CC1)c1ccc(OCCF)cc1`, the Ki at D(3) dopamine receptor worked out at 0.0084 µM; at D(2) dopamine receptor, 0.0379 µM. Besides, the Ratio Ki in the data set filed under Homo sapiens came out at 4.5. Also, the logP in data set [2] was found to be 3.81.
For the molecule `COc1ccccc1N1CCN(C/C=C/CNC(=O)c2cc(Br)cc(OC)c2OCCF)CC1`, the Ki on D(3) dopamine receptor came to 0.0138 µM; on D(2) dopamine receptor it was 0.0576 µM. Besides, the Ratio Ki in the data set filed under Homo sapiens came out at 4.2. For the same molecule, in data set [2], the logP was determined as 4.15.
In the same order, the values of `COc1ccccc1N1CCN(C/C=C/CNC(=O)c2ccc(OCCF)cc2)CC1` are 0.0062 µM, 0.0553 µM, 8.9 and 3.55.
In the case of `O=C(NCCCCN1CCN(c2ccccc2OCCF)CC1)c1ccc(OCCF)cc1`, the Ki at D(4) dopamine receptor worked out at 0.99 µM; on D(3) dopamine receptor it was 0.00052 µM; at D(2) dopamine receptor, 0.0151 µM; in data set [1] it was 4.36 µM. The molecule also yielded a logP in data set [2] of 3.73.
`O=C(NC/C=C/CN1CCN(c2ccccc2OCCF)CC1)c1ccc(OCCOCCF)cc1`: the Ki on D(3) dopamine receptor was 0.0196 µM; on D(2) dopamine receptor, 0.0648 µM. Besides, the Ratio Ki in the data set listed under Homo sapiens was determined as 3.3. In addition, in data set [2], the logP was found to be 3.41.
Turning to `COc1ccccc1N1CCN(CCCCNC(=O)c2ccc(OCCOCCF)cc2)CC1`, the Ki at D(3) dopamine receptor stood at 0.0062 µM. In data set [2], this molecule had a logP of 3.08.
Regarding `O=C(NCCCCN1CCN(c2ccccc2OCCF)CC1)c1ccc(OCCOCCOCCF)cc1`, the values for the Ki on D(3) dopamine receptor and at D(2) dopamine receptor were 0.0052 µM and 0.0317 µM, respectively. For the same molecule, the Ratio Ki in the data set listed under Homo sapiens worked out at 6.1. The molecule further had a logP in data set [2] of 2.98.
Consider `COc1ccccc1N1CCN(CCCCNC(=O)c2ccc(OCCOCCOCCF)cc2)CC1`, for which the Ki on D(4) dopamine receptor amounted to 2.1 µM; on D(3) dopamine receptor, 0.0042 µM; on D(2) dopamine receptor, 0.052 µM; in data set [1], 4.87 µM. Further, the Ratio Ki in the data set filed under Homo sapiens is 12.2. Besides, in data set [2], the logP came to 2.72.
`O=C(NCCCCN1CCN(c2ccccc2OCCF)CC1)c1ccc(-c2ccsc2)cc1`: the results for the Ki (on D(4) dopamine receptor; in data set [1]) were 0.246 µM and 20.9 µM, respectively. The lipophilicity (logP) in data set [2] amounted to 4.67.

Values taken from ChEMBL document CHEMBL1687933, “Synthesis and pharmacological evaluation of fluorine-containing D₃ dopamine receptor ligands” (J Med Chem, 2011).
